Only some compounds are listed: those with a hit (about 3.1% of all), similar ones and a draw of the others.
rRNA inh HTS: reduced GFP signal of wild-type E. coli, primary screen, bacterial rRNA inhibitor project, GFP/RFP fluorescence, OD600, single point; E. coli WT GFP vs humanized-ribosome RFP mutants, 24 h; stronger effect = lower value; DMSO median 0, no signal -100; GFP signal change (wild-type ribosome), % (test concentration not listed); 1.6% of 350,000 active;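 active = significant combined selectivity score with lowered wild-type GFP, culture density cut under 30%, mutant RFP and density less affected; inactive = any of these conditions unmet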
miR122 inh: miR-122 Renilla sensor signal increase in Huh7, primary screen, miR-122 inhibitor project, cell-based, single point, plate reader; Huh7 miR-122 Renilla luciferase sensor, 48 h; neutral wells = 0, positive control = 100; activation (reporter increase), % at 12.5 µM; 0.3% of 340,000 active;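 active = mean replicate activation score at least 90 and every replicate individually at or above 90; inconclusive = only one of the two criteria met; inactive = neither criterion met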;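 also: higher luciferase means less miR-122 activity so hits act as miR-122 inhibitors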
DENV2 CPE rescue: inhibitors of DENV2 cytopathic effect, primary screen, cell-based, plate reader, single concentration; DENV2-infected cells, cytopathic effect rescue; CPE inhibition, % at 9.99 µM; 1.7% of 350,000 active; in the data active = CPE inhibition above about 20%, passing the limit was not always enough; inconclusive = no clear call, values can overlap the other calls; tested in BHK-21 cells;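 also: 0% = median of neutral control wells and 100% = median of positive control wells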
E-sel inducer: E-selectin induction in HUVECs, primary screen, imaging, HUVEC, immunofluorescence imaging, single point | P16581 | normalized: neutral wells 0, TNF-alpha wells 100 | activation, % at 7.58 µM | 0.37% of 260,000 active;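 active = mean E-selectin-positive cell signal at least 10% of the positive control, reached in at least 60% of replicates, without over 20% cell loss; inconclusive = no rule given, readout overlaps actives, possibly toxicity-flagged; inactive = the rest, including those meeting only one limit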
Target sequence (P16581 whole entry, looked up): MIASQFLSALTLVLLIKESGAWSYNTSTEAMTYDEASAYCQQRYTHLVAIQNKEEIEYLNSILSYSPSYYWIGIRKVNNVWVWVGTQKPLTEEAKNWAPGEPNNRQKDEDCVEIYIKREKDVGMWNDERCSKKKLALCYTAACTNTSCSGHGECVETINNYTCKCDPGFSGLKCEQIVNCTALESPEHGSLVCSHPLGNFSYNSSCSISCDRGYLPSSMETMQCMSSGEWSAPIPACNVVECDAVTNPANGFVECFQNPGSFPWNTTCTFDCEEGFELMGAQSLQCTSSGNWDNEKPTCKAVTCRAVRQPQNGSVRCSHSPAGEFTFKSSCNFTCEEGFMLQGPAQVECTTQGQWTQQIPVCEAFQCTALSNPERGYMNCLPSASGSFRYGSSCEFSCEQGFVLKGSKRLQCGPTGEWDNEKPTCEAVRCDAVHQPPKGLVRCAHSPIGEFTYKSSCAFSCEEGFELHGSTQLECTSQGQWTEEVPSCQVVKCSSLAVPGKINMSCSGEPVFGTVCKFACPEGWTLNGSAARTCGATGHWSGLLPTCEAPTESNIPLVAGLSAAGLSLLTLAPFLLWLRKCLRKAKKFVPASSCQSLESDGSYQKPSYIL
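Read-out: % PE-positive cells | Test system: HUVEC | Doses: One compound dose added by pin transfer | Buffer or medium: EGM-2 over gelatin coat | Signal: Immunofluorescence imaging | Benchmarks: TNF-alpha, DMSO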
Cneo AK release: Cryptococcus neoformans cell lysis inducers, primary screen, AK release luminescence, single concentration | C. neoformans lysis, adenylate kinase release luminescence, 4 h; normalised: neutral wells 0, clomiphene wells 100 | lysis activity, % at 15 µM | 0.2% of 360,000 active | AID 651654, 2012;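 active = mean lysis activity across replicates of at least 80%, whatever share of replicates individually reach that level; inactive = mean lysis activity below 80%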
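Signal: Adenylate kinase release luminescence | Assay system: Log-phase Cryptococcus neoformans yeast cells | Input: Cells at 5 × 10^6 per mL | Buffer or medium: Fresh YPD growth medium | Compound: Single dose | Schedule: Static 4 h at 37 °C with compound, 1 h detection | Controls: Clomiphene | Read-out: Luminescence rise reflecting yeast cell lysis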
* hit, by the source's call; ? = inconclusive; nt = no result given; ! = not confirmed by another sample; [ ] = dose if it differs, or a comment.

SMILES	rRNA inh HTS	miR122 inh	DENV2 CPE rescue	E-sel inducer	Cneo AK release
C[C@H]1CN([C@@H](C)CO)C(=O)Cc2cc(NC(=O)Nc3cccc4ccccc34)ccc2O[C@H]1CN(C)S(=O)(=O)c1cccs1	2	22[16.7 µM]	nt	13	101*
Cc1noc(C)c1S(=O)(=O)N(C)C[C@H]1Oc2ccc(NS(=O)(=O)c3ccc(Cl)cc3)cc2C(=O)N([C@@H](C)CO)C[C@H]1C	4	11[16.7 µM]	18	0	-4
C[C@@H]1CN([C@H](C)CO)C(=O)c2cc(NC(=O)C3CCCCC3)ccc2O[C@H]1CN(C)Cc1ccccc1	-1	3[16.7 µM]	15	1	-9
CC(C)[C@@H](CO)NC(=O)[C@H]1[C@@H](c2ccccc2)N(c2ccccc2)O[C@@H]1C	nt	nt	-2	nt	-5
C[C@@H]1CN([C@@H](C)CO)C(=O)c2cccc(NC(=O)C3CCCCC3)c2O[C@H]1CN(C)Cc1ccc2c(c1)OCO2	-3	40[16.7 µM]	21*	0	3
COc1ccc(S(=O)(=O)N(C)C[C@H]2Oc3ccc(NC(=O)Nc4ccc(C(F)(F)F)cc4)cc3C(=O)N([C@@H](C)CO)C[C@H]2C)cc1	0	111*[16.7 µM]	-2	1	-1
O=C(C[C@H]1CC[C@H](NC(=O)C2CCOCC2)[C@H](CO)O1)Nc1ccccc1	1	nt	-9	1	nt
O=C(CSc1n[nH]c(=O)n1C1CC1)Nc1ccc(Cl)c(Cl)c1	-20*	-12	-2	0	-3
COc1ccc(NC(=O)N(C)C[C@@H]2OCCCC[C@H](C)Oc3ccc(NC(=O)Nc4c(C)noc4C)cc3C(=O)N([C@@H](C)CO)C[C@@H]2C)cc1	1	3[16.7 µM]	0	0	0
CCOc1ccc(OCc2ccc(C(=O)N3CCCCC3)o2)cc1	-18	5	-2	0	14
O=C(C[C@H]1C[C@H]2c3cc(NS(=O)(=O)c4ccc(F)cc4)ccc3O[C@H]2[C@H](CO)O1)NCc1ccc(-c2ccccc2)cc1	-4	-5[16.7 µM]	-6	2	-33
COc1ccc(OCC(=O)N/N=C2\CCCCc3ccccc32)cc1	-29*	nt	2	0	nt
Cc1ccc(-c2ccc3c(c2)O[C@H](CN(C)Cc2ccc(F)cc2)[C@@H](C)CN([C@H](C)CO)S3(=O)=O)cc1	-6	98*[16.7 µM]	-5	0	-1
COc1cc(/C=C(\CC(=O)O)c2nc3ccccc3s2)ccc1OCC(=O)Nc1ccccc1F	-25*	-4	-4	0	0
C[C@@H]1CN([C@@H](C)CO)C(=O)c2cc(NC(=O)CCC(F)(F)F)ccc2O[C@@H](C)CCCCO[C@@H]1CN(C)C(=O)C1CCCCC1	-2	3[16.7 µM]	3	0	-3
CN(C)C(=O)c1ccc(-c2ccc3c(c2)[C@@H]2[C@@H](CCN2C(=O)C2CCCCC2)[C@@H](CO)N3C)cc1	-9	nt	-8	0	nt
COc1ccc2c3c([nH]c2c1)[C@@H](CO)N(C(=O)CN(C)C)CC31CCN(Cc2ccccc2Cl)CC1	4	nt	-6	0	nt
O=C(C1CCOCC1)N1CC2(C1)[C@H](c1ccccc1)[C@@H](CO)N2Cc1ccc(Cl)cc1	5	nt	29*	0	nt
CO[C@@H]1CN(C)C(=O)c2ccc(NS(=O)(=O)c3ccccc3)cc2OC[C@@H](C)N(Cc2cccnc2)C[C@@H]1C	0	nt	-8	0	-5
O=C(NCc1nc2ccccc2[nH]1)C1=C[C@H](c2ccc(C(F)(F)F)cc2)C[C@H](OCCCCO)O1	-25	-3	21*	0	-2
COCC#Cc1ccc([C@H]2[C@H](CO)N3CCCCN(S(=O)(=O)c4ccc(OC)cc4)C[C@@H]23)cc1	2	8[16.7 µM]	62*	0	0
CC(=O)c1c(COC(=O)c2ccccc2Cl)nc2ccccc2[n+]1[O-]	-35*	-13	7	0	-3
O=C(C[C@H]1C=C[C@H](NC(=O)c2ccc(F)cc2)[C@H](CO)O1)NCc1ccncn1	3	nt	-2	1	4

Source: PubChem BioAssay (Broad Institute)
